From ChEMBL document CHEMBL1145927 (J Med Chem, 2003) come the findings set out here.

Assay [1] deals with T1, Prostaglandin G/H synthase 1 (Homo sapiens, UniProt P23219). The settings on record: at 100 µM.
Assay [2] addresses T2, Prostaglandin G/H synthase 2 (Homo sapiens) (UniProt P35354).
T2 sequence (whole entry): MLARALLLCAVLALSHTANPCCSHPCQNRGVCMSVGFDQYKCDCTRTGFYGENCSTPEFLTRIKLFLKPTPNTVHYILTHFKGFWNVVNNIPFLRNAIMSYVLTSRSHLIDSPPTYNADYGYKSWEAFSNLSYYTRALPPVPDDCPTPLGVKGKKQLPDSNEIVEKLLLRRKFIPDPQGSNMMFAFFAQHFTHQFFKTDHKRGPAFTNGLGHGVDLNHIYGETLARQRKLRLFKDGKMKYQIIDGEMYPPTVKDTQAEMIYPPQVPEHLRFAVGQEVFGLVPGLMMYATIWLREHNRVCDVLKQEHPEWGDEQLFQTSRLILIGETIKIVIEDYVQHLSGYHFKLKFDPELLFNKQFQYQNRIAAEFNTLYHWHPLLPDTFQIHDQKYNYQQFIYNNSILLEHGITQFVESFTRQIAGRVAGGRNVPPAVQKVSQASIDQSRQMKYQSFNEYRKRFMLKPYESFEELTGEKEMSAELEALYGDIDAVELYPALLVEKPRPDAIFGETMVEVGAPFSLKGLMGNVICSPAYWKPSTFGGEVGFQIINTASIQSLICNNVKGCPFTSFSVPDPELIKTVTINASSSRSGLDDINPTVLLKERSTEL
The settings on record: at 10 µM.

In assay [3] the target is T2, Prostaglandin G/H synthase 2 (Homo sapiens). The note with it: at 1 µM.
The target in assay [4] is T1, Prostaglandin G/H synthase 1. Briefly: In vitro average percent inhibition of human prostaglandin G/H synthase 1 (COX-1) at a concentration of 100 uM. The gist of the method: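 Supplied recombinant human COX-1 (5 units) preincubated 2 min at 25 °C in 0.1 M Tris-HCl pH 8.0 with 5 mM EDTA, 2 mM phenol and heme; compound or DMSO added, 20 min at 25 °C; started with 10 mM arachidonic acid stock, 2 min at 37 °C; stopped with HCl, SnCl2 reduction; prostaglandins by EIA; percent inhibition versus solvent control.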

For assay [5] the target is unchanged. Briefly: In vitro average percent Inhibition of Prostaglandin G/H synthase 1 (COX-1) at a concentration of 100 uM determined in human whole blood by human whole blood (HWB) assay. It counts as tissue-based.
The target of assay [6] is T2, Prostaglandin G/H synthase 2 (Homo sapiens). The note with it: Blood; at 1 µM.
For assay [7], the target named is T1, Prostaglandin G/H synthase 1. The assay is described as follows: In vitro average percent Inhibition of Prostaglandin G/H synthase 1 (COX-1) at a concentration of 100 uM in human whole blood by human whole blood assay. It counts as tissue-based.
For assay [8], the target named is T3, Prostaglandin G/H synthase 1 (Ovis aries) (UniProt P05979).
T3 sequence (whole entry): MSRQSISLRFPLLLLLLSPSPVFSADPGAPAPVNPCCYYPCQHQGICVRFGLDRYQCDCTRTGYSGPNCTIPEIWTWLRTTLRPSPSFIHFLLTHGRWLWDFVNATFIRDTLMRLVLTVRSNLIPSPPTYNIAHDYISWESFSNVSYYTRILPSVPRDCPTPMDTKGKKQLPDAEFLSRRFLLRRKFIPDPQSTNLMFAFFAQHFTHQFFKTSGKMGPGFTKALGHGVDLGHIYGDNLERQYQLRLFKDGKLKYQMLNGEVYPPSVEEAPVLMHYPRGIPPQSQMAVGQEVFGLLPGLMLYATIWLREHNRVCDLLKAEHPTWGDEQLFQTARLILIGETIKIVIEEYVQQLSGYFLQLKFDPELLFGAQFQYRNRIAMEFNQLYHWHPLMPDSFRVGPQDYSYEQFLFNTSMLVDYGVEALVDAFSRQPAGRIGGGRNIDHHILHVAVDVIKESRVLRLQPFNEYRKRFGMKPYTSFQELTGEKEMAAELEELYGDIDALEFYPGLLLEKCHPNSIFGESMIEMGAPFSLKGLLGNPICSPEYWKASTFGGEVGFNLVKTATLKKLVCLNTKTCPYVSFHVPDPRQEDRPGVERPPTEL
The assay is described as follows: Compound was tested for in vitro inhibition of recombinant ovine Prostaglandin G/H synthase 1 (COX-1) at a concentration of 100 uM. The essentials: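 Supplied recombinant ovine COX-1 (5 units) preincubated 2 min at 25 °C in 0.1 M Tris-HCl pH 8.0 with 5 mM EDTA, 2 mM phenol and heme; compound or DMSO added, 20 min at 25 °C; started with 10 mM arachidonic acid stock, 2 min at 37 °C; stopped with HCl, SnCl2 reduction; prostaglandins by EIA; percent inhibition versus solvent control.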

For assay [9], the target named is T2, Prostaglandin G/H synthase 2 (Homo sapiens). The note with it: Blood; at 10 µM.

T1 sequence (P23219 whole entry): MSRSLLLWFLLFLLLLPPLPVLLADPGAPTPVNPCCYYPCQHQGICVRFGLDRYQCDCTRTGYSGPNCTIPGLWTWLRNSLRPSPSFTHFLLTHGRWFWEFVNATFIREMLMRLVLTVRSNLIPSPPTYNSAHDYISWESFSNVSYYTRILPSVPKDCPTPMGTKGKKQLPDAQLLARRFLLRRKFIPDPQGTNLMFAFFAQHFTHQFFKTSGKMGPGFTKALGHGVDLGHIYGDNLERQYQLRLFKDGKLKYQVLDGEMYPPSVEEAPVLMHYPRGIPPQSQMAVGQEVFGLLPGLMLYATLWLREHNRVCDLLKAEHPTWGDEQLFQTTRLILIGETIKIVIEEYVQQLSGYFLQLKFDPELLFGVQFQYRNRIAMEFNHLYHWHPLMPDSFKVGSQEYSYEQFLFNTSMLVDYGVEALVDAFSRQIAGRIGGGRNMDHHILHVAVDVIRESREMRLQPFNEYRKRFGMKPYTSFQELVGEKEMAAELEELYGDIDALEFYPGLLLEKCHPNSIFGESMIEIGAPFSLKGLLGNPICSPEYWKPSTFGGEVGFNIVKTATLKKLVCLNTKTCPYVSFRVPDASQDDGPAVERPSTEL

What is called inhibition is the drop in the measured response relative to a control, in per cent. `CCOC(=O)C1CCN(Cc2cc3c(cc2-c2ccc(S(C)(=O)=O)cc2)OCO3)CC1`: the inhibition in [1] was found to be 0%; in [2] it was 20%; in [3], 20%.

For `CS(=O)(=O)c1ccc(-c2cc3c(cc2C(=O)N2CCCCC2)OCO3)cc1`, the results for the inhibition in assay [1], in assay [2] and in assay [3] were 15%, 40% and 20%, respectively.

As to `CS(=O)(=O)c1ccc(-c2cc3c(cc2CN2CCCCC2=O)OCO3)cc1`, the inhibition in assay [4] amounted to 50%; in assay [1], 70%; in [2] it was 90%; in [3], 20%.

For the compound `CS(=O)(=O)c1ccc(-c2cc3c(cc2C(=O)c2cc(F)cc(F)c2)OCO3)cc1`, in assay [4], the inhibition amounted to 50%.

In assay [5], `CS(=O)(=O)c1ccc(-c2ccccc2Cc2cccc(F)c2)cc1` had an inhibition of 35%.

As for `CCOC(=O)C1CCCN(Cc2cc3c(cc2-c2ccc(S(C)(=O)=O)cc2)OCO3)C1` (stereo not drawn), the inhibition in assay [1] came out at 10%; in [2], 40%; in assay [3], 40%.

In assay [4], `CS(=O)(=O)c1ccc(-c2cc3c(cc2C(=O)c2cccc(Cl)c2)OCO3)cc1` came in with an inhibition of 90%.

Take `CS(=O)(=O)c1ccc(-c2cc3c(cc2C(=O)N2CCOCC2)OCO3)cc1`: the inhibition in assay [1] amounted to 10%; in assay [2] it was 10%; in [3], 35%.

The compound `COc1cccc(C(=O)c2cc3c(cc2-c2ccc(S(C)(=O)=O)cc2)OCO3)c1` yielded an inhibition in assay [4] of 95%.

Take `CN1CCN(C(=O)c2cc3c(cc2-c2ccc(S(C)(=O)=O)cc2)OCO3)CC1`: the inhibition stood at 15% in [1], 15% in assay [2] and 20% in [3].

Consider `CS(=O)(=O)c1ccc(-c2cc3c(cc2Cc2cccc(F)c2)OCO3)cc1`, for which the inhibition in [4] is 25%.

The compound `Cc1cccc(Cc2cc3c(cc2-c2ccc(S(C)(=O)=O)cc2)OCO3)c1` gave an inhibition in assay [4] of 10%.

As for `Cc1ccc(F)c(Cc2cc3c(cc2-c2ccc(S(C)(=O)=O)cc2)OCO3)c1`, the inhibition in assay [4] amounted to 40%.

As for `CS(=O)(=O)c1ccc(-c2cc3c(cc2C(=O)c2cccnc2)OCO3)cc1`, the inhibition was 20% in assay [1], 20% in assay [2] and 0% in [3].

With `O=S(=O)(CF)c1ccc(-c2cc3c(cc2Cc2ccccc2)OCO3)cc1`, the inhibition worked out at 50% in [1], 50% in [2] and 25% in [3].

The compound `Cc1ccc(C(=O)c2cc3c(cc2-c2ccc(S(C)(=O)=O)cc2)OCO3)cc1` displayed an inhibition in [4] of 60%.

Consider `CS(=O)(=O)c1ccc(C2=C(c3ccccc3)C(=O)OC2)cc1`, for which the inhibition is 0% in assay [1], 75% in [6], 75% in assay [7] and 40% in [3].

In the case of `CS(=O)(=O)c1ccc(-c2cc3c(cc2CN2CCCCC2CO)OCO3)cc1` (stereo not drawn), the inhibition was found to be 0% in assay [1], 30% in [2] and 25% in [3].

Turning to `CS(=O)(=O)c1ccc(-c2cc3c(cc2C=C2CCCC2)OCO3)cc1`, the inhibition in assay [4] was 70%; in [8], 80%; in assay [2] it was 90%; in [3], 65%.

Regarding `CS(=O)(=O)c1ccc(-c2cc3c(cc2C(O)c2ccccc2)OCO3)cc1` (stereo not drawn), the inhibition in assay [1], in assay [2] and in assay [3] was 0% each time.

As to `CS(=O)(=O)c1ccc(-c2cc3c(cc2CN2CCCC(CO)C2)OCO3)cc1` (stereo not drawn), the values for the inhibition in [1], in assay [2] and in [3] were 0%, 30% and 20%, respectively.

As to `CS(=O)(=O)c1ccc(-c2cc3c(cc2C(=O)N2CCCC2)OCO3)cc1`, the figures for the inhibition in assay [1], in assay [2] and in assay [3] were 0%, 20% and 0%, respectively.

In turn, `CS(=O)(=O)c1ccc(-c2cc3c(cc2C(=O)c2ccccc2F)OCO3)cc1` yielded an inhibition in assay [4] of 70%.

In the case of `CS(=O)(=O)c1ccc(-c2cc3c(cc2CN2CCC(O)CC2)OCO3)cc1`, the inhibition was 0% in assay [1], 25% in assay [2] and 10% in assay [3].

Take `CS(=O)(=O)c1ccc(-c2cc3c(cc2CC2CCCC2)OCO3)cc1`: the inhibition was found to be 20% in [8], 70% in [2] and 40% in assay [3].

`CS(=O)(=O)c1ccc(-c2cc3c(cc2C(=O)C2CCCCC2)OCO3)cc1`: the inhibition in assay [4] amounted to 55%.

With `CS(=O)(=O)c1ccc(-c2cc3c(cc2C(=O)c2cnccc2Br)OCO3)cc1`, the inhibition stood at 40% in assay [8], 0% in [2] and 10% in assay [3].

In assay [4], `Cc1ccc(F)c(C(=O)c2cc3c(cc2-c2ccc(S(C)(=O)=O)cc2)OCO3)c1` displayed an inhibition of 90%.

Turning to `Cc1cccnc1C(=O)c1cc2c(cc1-c1ccc(S(C)(=O)=O)cc1)OCO2`, the inhibition in assay [1] was determined as 0%; in assay [2] it was 10%; in assay [3], 0%.

Consider `CS(=O)(=O)c1ccc(-c2cc3c(cc2C(=O)c2ccc(F)cc2)OCO3)cc1`, for which, in assay [4], the inhibition came to 95%.

For `COc1cccc(Cc2cc3c(cc2-c2ccc(S(C)(=O)=O)cc2)OCO3)c1`, the inhibition in assay [4] came out at 35%.

Consider `CS(=O)(=O)c1ccc(-c2cc3c(cc2Cc2ccc(F)cc2)OCO3)cc1`, for which the inhibition in [8] worked out at 10%; in assay [2], 0%; in assay [3], 10%.

Turning to `CS(=O)(=O)c1ccc(-c2cc3c(cc2Cc2cccc(Cl)c2)OCO3)cc1`, in assay [4], the inhibition was 65%.

For the compound `CS(=O)(=O)c1ccc(-c2cc3c(cc2CN2CCCCC2)OCO3)cc1`, the inhibition stood at 0% in assay [1], 30% in assay [2] and 0% in [3].

As for `CS(=O)(=O)c1ccc(-c2cc3c(cc2C(=O)c2ccccc2)OCO3)cc1`, the inhibition in assay [1] turned out to be 0%; in assay [9], 65%; in assay [6] it was 25%; in assay [2], 90%; in [7], 75%; in [3], 10%.

In the case of `CS(=O)(=O)c1ccc(-c2cc3c(cc2CC2CCCCC2)OCO3)cc1`, the inhibition in assay [4] came out at 50%; in [1], 0%; in assay [2], 100%; in assay [3], 100%.

Turning to `CS(=O)(=O)c1ccc(-c2cc3c(cc2Cc2cccnc2)OCO3)cc1`, the inhibition in [1] was 30%; in assay [9] it was 15%; in assay [6], 15%; in assay [2], 65%; in assay [7], 35%; in [3], 0%.

`CS(=O)(=O)c1ccc(-c2cc3c(cc2Cc2ccccc2F)OCO3)cc1`: the inhibition in assay [4] came out at 75%.

Consider `CS(=O)(=O)c1ccc(-c2cc3c(cc2CC2CCCCCC2)OCO3)cc1`, for which the inhibition in assay [4] was found to be 40%; in [8], 10%; in assay [2], 100%; in assay [3], 90%.
